Test results reported in the EternaBench riboswitch data.

System: MS2 coat protein
Assay: apparent Kd, MS2 coat protein; higher = weaker binding; RNA-MaP array; FMN 200 µM where present
In short: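 The titrant was SNAP-549-labelled MS2 coat protein, run from 0.7 or 1.5 nM in doubling steps to 3 µM. It was applied to designs transcribed by stalled E. coli RNA polymerase on Illumina sequencing-chip clusters, without ligand first and then with constant ligand, in 100 mM Tris-HCl pH 7.5, 80 mM KCl, 4 mM MgCl2, BSA, DTT, yeast tRNA and Tween-20. The apparent Kd is the median of filtered per-cluster binding-curve fits, with green signal normalised to red-channel RNA signal and control-cluster median Fmax.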

[1] = designed as: ON switch for flavin mononucleotide, no ligand
[2] = ligand present: flavin mononucleotide, designed as: ON switch for flavin mononucleotide
[3] = designed as: OFF switch for flavin mononucleotide, no ligand
[4] = ligand present: flavin mononucleotide, designed as: OFF switch for flavin mononucleotide

Sequence | apparent Kd [1] [nM] | apparent Kd [2] [nM] | apparent Kd [3] [nM] | apparent Kd [4] [nM]
AGAAAUAAAAAUGAGGAUAUGCAAAAGAAAACAUGAGGAUCACCCAUGUAAAAGAAAAUAAAUGGGCAGAAGGCAUGAAAUAAAGA | 136 | 44.9 | – | –
GUUUCUAUAUGUUUUAUUUAACAGUCAGAAGGUGAUAAUACGACAUGAGGAUCACCCAUGUAAUUCAAGGAUAUGAUAUUAAUC | 62.7 | 27.7 | – | –
GUCGGAAACGACAAAAGUAGCAUAGGAGAAGGCAUGUCAAAGACAUGAGGAUCACCCAUGUAGCAUGAGGAUAUCCUAUGCUAC | 5.24 | 4.97 | – | –
AAAUAAAGUACCUUGAUAUCCUCACAUGAGGAUCACCCAUGUCAGGAUAUUUGUCCUAAAAGGACAGAGAAGGGACAAGGUAUA | – | – | 5.82 | 6.19
AAUUAACAUGAGGAUCACCCAUGUGAGGAUAUGGUAUUACUUGGACAGCUAUGAUCUACCAGAAGGCACAUAUA | – | – | 28.7 | 49.4
UCCUUGUCCUGAGGAUAUCCGCGGUUCCCAAAAGGAGAAGGCAGGACAUGAGGAUCACCCAUGUACCCAGAAAACGUGCAGAAU | – | – | 9.87 | 42.7
AAGUCGAGCGUGAGGAUAUCGACCGGACGACCCAUCGAGAAGGCACAUGAGGAUCACCCAUGUGAUUCAGCUCA | – | – | 16.9 | 25.9
UGAUCGAGAGAUCUUAGAUUCUGGUAGGAUAUACAUAAAAUGCGCUUUACAUGAGGAUCACCCAUGUAGAAGGACUAGAGUCUA | – | – | 7.54 | 9.8
GGACGACACAUGAACAUGAGGAUCACCCAUGUAAAUUCUCAUGAGGAUAUGGAUCCUAAUUGGAUCCAGAAGGCGUGGUCGUCC | 961 | 507 | – | –
AAAAGACAUGAGGAUCACCCAUGUGAAAACGUGCGAGGAUAUGUAUGGAAACCAUACUGUACAGAAGGCGUUUGUC | 31.2 | 31.6 | – | –
CUUUGAUGAGGAUAUCGAGGUUAGUACAUGAGGAUCACCCAUGUUAUCCAGGUGUCGGAUCGAGAAGGUAUUGGAC | – | – | – | 17.5
GUCAUUUAUGUAGGAUAUGCGAGGCGAGCCUGAGCAGAAGGACAUGAGGAUCACCCAUGUAUUGCGGUUUAUGUUCAGAUCGCU | – | – | 16.3 | 19
CGCGAAAACAUAGGAUAUUGUUACAUGAGGAUCACCCAUGUCAACCAUUUAUCUCAAAUUGUUGACAAGAAGGAUGAGGUCGCG | 113 | 28.4 | – | –
UUAAAUCAUGUAGGAUAUGCAUGGCGAAGCUACGCAGAAGGACAUGAGGAUCACCCAUGUUAUAGCUACCGAUUAAGGUGGCAA | – | – | 92.9 | 246
GGAUAGGACAGAGGAUAUACGUGCUAGAGAUACUAGCAAAAUUACCUCACAUGAGGAUCACCCAUGUAGAAGGCUGUCCUAUCG | – | – | 5.29 | 60.6
AACUCGUCAGGAUAUGCAUGCAGUUGCUGCAUUUCGCCGUUGCAGAAGGGACAUGAGGAUCACCCAUGUAGGUC | – | – | 42.4 | 37.2
GACUAGGCAGGAUAUACAUGAGGAUCACCCAUGUGUCUGCGUUAAGCACGUGAAGACGGUAGAAGGGCCUACAC | – | – | 14.4 | 18.1
AGCUACGUUUCGUAGCAGUGUCAUCGAGAAGGCCUUAUAACAUGAGGAUCACCCAUGUUAACAUGGGAGGAUAUCGAUGAUACA | 10.5 | 5.34 | – | –
UUUAUGUGAGGAUAUAGUACUCCUUCUAUUAUUUUUGAGUACUAGAAGGCACAUGAGGAUCACCCAUGUAGUAC | – | – | 22.5 | 48.6
CUAGCAACAUGAGGAUCACCCAUGUAGGAUAUCGCUAUUGUAAUCAUGAAACAUGAUUACAAUAGCGAGAAGGACAUAUGCUAC | – | – | 9.59 | 11
UUAAUUAACAAGAAGGCUUACAUGAGGAUCACCCAUGUUGUACAUGGAUAAAGAGGAUAUUGCUAAUAAUUAUUUUUCUUAAUU | – | – | 92.1 | 57.5
GUGCGCGGCUAGGAUAUUGUGGGUUUUUGUCUGCGAGAAGGUGCCACAUGAGGAUCACCCAUGUGGUGUUGCUC | – | – | 24.1 | 30
GAUUUAGAGCAGGAUAUCAUAGAAUUAUAUGAAUGAGAAGGGCUCACAUGAGGAUCACCCAUGUGGUCCUAGAU | – | – | 21.1 | 167
UUGUUGUAUGUAGGAUAUGCGUAUUGUUAUUAUGCAGAAGGACAUGAGGAUCACCCAUGUAUAUUAUUAUUAUAUAUUAUAUAU | – | – | 26.3 | 43.5

Sequence | apparent Kd [1] [nM] | apparent Kd [2] [nM] | apparent Kd [3] [nM] | apparent Kd [4] [nM]
UUAUGUUUUGUAGGAUAUCAUUAGAUUUGUAUUUUAAUUGUAAUUUAGAUAUGAGAAGGACAUUUACAUGAGGAUCACCCAUGU | – | – | 14.7 | 10.7
GACGGUGAUGUAGGAUAUACGCUGGAAUACAGCGUAGAAGGACAUGAGGAUCACCCAUGUAGAGUGUCUCCAAAUAACACCGUC | – | – | 43.5 | 284
UUAAAUCAUGUAGGAUAUGCAUGGCGAAGCUACGCAGAAGGACAUGAGGAUCACCCAUGUUCAAGCGUCUGAGUACAGAUGCAA | – | – | 20.9 | 102
CGAGCUGCCAGAGGAUAAUGGACAUGAGGAUCACCCAUGUGUCAGGAUAUGGGUUUCACAUGGACUCAGAAGGGACCAGCCCGA | 107 | 30.2 | – | –
CAGUACUGAGGAUAUACAUGAGGAUCACCCAUGUGUUCGUGGUAGGAUAUCCGCAAAAGUAGAAGCCAGAAGGAGAUGUGCGUG | – | – | 17.7 | 13.9
AGGUACGGUCGAUCAUAUCAAGGUAGAAGGCGACUGGGAAUGUGAGACAUGAGGAUCACCCAUGUCGAGGAUAUACCUGAAAGU | – | – | 88.9 | 50.1
CAUGUCUGAGGAUAUCGUUUUUUGUACAUGAGGAUCACCCAUGUCCUAUUUUUUUUAUUUCGAGAAGGCAGUGUAU | – | – | 47.7 | 37.7
AUAUGAAAGAUAGGAUAUACUGAGGUUGAAUGGGUAGAAGGAUCGAUAGUGGAGAAGACAUGAGGAUCACCCAUGUUGUGGAUU | 656 | 237 | – | –
UUUAAGUCAGGAUAUCGUUAAUUUAAUUAUUUAUUUUAGUUCGAGAAGGGACAUGAGGAUCACCCAUGUAAUUU | – | – | 40.5 | 63.1
GAGAAGAGGGAAGGAUAUACAUGAGGAUCACCCAUGUAGAUAGGUUUAAUAGGUUGUUGUUGUUUGUAGAAGGUCCGGUUUGUU | – | – | 18 | 16.8
AUCCCGAUAGUAGGAUAUUUCUGCAGUUGUGGUUAGGUCGCCCUACAUGAGGAUCACCCAUGUAGAGAGAAGGACUGUGGUUAA | – | – | 5.52 | 6.7
GCUGCAUAGGCAGGAUAUGCAAGAAUUGAAAUAAAAUAUAAUAAAUGAACAUGAGGAUCACCCAUGUAGAAGGGCCUGUGCAGU | – | – | 20.8 | 21.4
CCAUAAAAGAUCCAAAAUUACAACAUGAGGAUCACCCAUGUGCAGGAUAUCGUGAAAGUAAAAUACGAGAAGGGCAAACACUGC | – | – | 365 | 442
AUUCAGCGAGGAUAUACAGGUUCUGGGUGAGGCUCGGCGAGACAUGAGGAUCACCCAUGUAGAAGGUGCUAGCC | – | – | 341 | 284
UAAAAGUCAGGAUAUGCGAGAGAUUGAAGUGUGGCAAGGUAGCAGAAGGGACAUGAGGAUCACCCAUGUGUGGC | – | – | 52.4 | 115
UGUACUUAUUUUAAUUAUGAUUUACUAGAAGGUAGAUACAUGAGGAUCACCCAUGUUUAGAGUUCUAAGGAUAUAGAUUUUAUC | 10.3 | 10.2 | – | –
GAAAACAGAGGAUAUACAUGAUUAUGACGAAAGUCAUAAAAACAUGAGGAUCACCCAUGUAGAAGGCUGAAGAA | – | – | 185 | 201
UUACUCAUGUAAGGAUAUGUAGCCGUUUCGGCUGCAGAAGGUACUAUAAUACAUGAGGAUCACCCAUGUCUUUUUAAUUUAGAC | 69.3 | 39.8 | – | –
CAUAAGAUAGGAUAUACAGGCCCGUCUUUAUAUUGAUCCCGACAUGAGGAUCACCCAUGUAGAAGGAUCAUAUG | – | – | 13.7 | 15.2
UCCCGGGUGCAGAAGGGAUAGGCCUAUUUUCGUGGUAUCCAAACCUAACAUGAGGAUCACCCAUGUCAGGAUAUGCCCACGGGA | – | – | 4.87 | 5.29
GGAGCCCAGUCAGGAUAUGUAACGCUUAGGCUGUUACAUGAGGAUCACCCAUGUUUCACCGUGAAACAGAAGGGACAUUUGGCU | 382 | 122 | – | –
UGAAUGUAGGAGAAGGAGGACUUCAUGAGGAUCACCCAUGUGUUAGGACUUAGGAUAUUUGACGACAUGAGGAUCACCCAUGUG | 62.5 | 55.7 | – | –
GCGUAAUAGGUGUAGCUAGUCAUUCAAGAAGGGUGAAGAACAUGAGGAUCACCCAUGUGGUUUAUACAGGAUAUUGAUAUACGC | 363 | 90.4 | – | –
GCGCUUAUACAGAAGGCCAUAUACAUGAGGAUCACCCAUGUUACAUGGUGGAGGAUAUGUUAUUAAUUACAGGUAGAUGAGCGC | 4.61 | 4.42 | – | –
